Results published in ChEMBL document CHEMBL3351250, “Modified salicylanilide and 3-phenyl-2H-benzo[e][1,3]oxazine-2,4(3H)-dione derivatives as novel inhibitors of osteoclast differentiation and bone resorption” (J Med Chem, 2014).

Legend:
[1] = Cytotoxicity against mouse RAW264.7 cells assessed as survival rate at 10 uM after 24 hrs by MTT assay; format: cell-based; conditions: read-out: Activity
How it was run: (§1)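 Cells at 1 × 10⁴/well in DMEM + 10% FBS, exposed to compounds for 24 h at 37 °C, 5% CO₂. After PBS washes, MTT (0.5 mg/mL in medium) added for 1 h at 37 °C; formazan dissolved in DMSO, absorbance read at 540 nm. Viability expressed as % of DMSO control; CC₅₀ is the concentration giving 50% loss of mean viability (N = 3).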

RAW264.7 [2] = assay: Inhibition of RANKL-induced osteoclastogenesis in mouse RAW264.7 cells assessed as TRAP+ multinucleated cells level at 10 uM incubated for 4 days by TRAP staining assay; format: functional; parameters: scale not given: the % may be the effect or the level left
How it was run: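 Cells plated at 1 × 10³ (96-well) or 5 × 10⁴ (48-well) in α-MEM with 10% FBS, 2 mM […], 100 ng/mL recombinant murine RANKL and compound for 4 days; medium changed on day 2. Fixed in acetone/citrate/formaldehyde for 5 min and TRAP-stained. TRAP⁺ cells with >5 nuclei counted by light microscopy, expressed as % of the RANKL-only group.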

[3] = Cytotoxicity against mouse RAW264.7 cells assessed as reduction in survival rate after 24 hrs by MTT assay; format: cell-based; how it was run: as §1
RAW264.7 [4] = assay: Inhibition of RANKL-induced osteoclastogenesis in mouse RAW264.7 cells assessed as TRAP+ multinucleated cells level incubated for 4 days by TRAP staining assay; format: functional, cell-based; conditions: RAW264.7, 96 h
How it was run: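 RAW264.7 cells in α-MEM with 10% FBS, 2 mM […], 100 ng/mL recombinant soluble murine RANKL and a range of compound concentrations for 4 days, with medium changed on day 2. Cells fixed in acetone/citrate/formaldehyde for 5 min and TRAP-stained. Cells with >5 nuclei counted by light microscopy and expressed as % of RANKL-only; IC50 is 50% inhibition.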

RAW264.7 [5] = assay: Inhibition of RANKL-induced osteoclastogenesis in mouse RAW264.7 cells assessed as reduction in TRAP activity incubated for 4 days by TRAP staining assay; format: functional, cell-based; conditions: RAW264.7, 96 h
How it was run: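 RAW264.7 cells were RANKL-differentiated (100 ng/mL recombinant soluble murine RANKL in α-MEM/10% FBS, compounds at various concentrations, 4 days, medium changed day 2). TRAP activity was read with 2 mg/mL 4-nitrophenyl phosphate in 0.09 M citrate buffer for 15 min at 37 °C, stopped with 0.1 N NaOH. Expressed as % of RANKL-only; IC50 is 50% inhibition.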

COc1ccc(C(=O)Nc2ccc(-c3ccc(Cl)cc3F)cc2F)c(O)c1 gave a viability at 24 h, 10 µM [1] of 44.5% and an Activity (RAW264.7 [2]) of 60.6%.

For COc1ccc2c(=O)n(-c3ccc(F)cc3F)c(=O)oc2c1, the viability at 24 h, 10 µM [1] was 90.9%, the CC50 at 24 h [3] was over 40 µM and the Activity (RAW264.7 [2]) was 67.5%.

With COc1ccc2c(=O)n(-c3ccc(I)cc3F)c(=O)oc2c1 the viability at 24 h, 10 µM [1] was 103%, the CC50 at 24 h [3] was 30.1 µM and the Activity (RAW264.7 [2]) was 44.4%.

Compound O=C(Nc1ccc(-c2ccc(F)cc2F)cc1F)c1ccccc1O has a viability at 24 h, 10 µM [1] of 102%, a CC50 at 24 h [3] of 28.6 µM and an Activity (RAW264.7 [2]) of 100.1%.

In the case of O=C(Nc1ccc(I)cc1F)c1ccccc1O, the viability at 24 h, 10 µM [1] is reported as 96.7%, the CC50 at 24 h [3] is reported as 23.3 µM and the Activity (RAW264.7 [2]) is reported as 70.6%.

Work on O=C(O)c1ccccc1O [SALICYLIC ACID] yielded a CC50 at 24 h [3] of over 40 µM.

In the case of COc1ccc(C(=O)Nc2ccc(I)cc2F)c(OCc2ccc(F)cc2F)c1, the viability at 24 h, 10 µM [1] is reported as 104%, the CC50 at 24 h [3] is reported as 36.8 µM and the Activity (RAW264.7 [2]) is reported as 51.3%.

For O=c1oc2ccccc2c(=O)n1-c1ccc(F)cc1F, the viability at 24 h, 10 µM [1] was 88.8%, the CC50 at 24 h [3] was over 40 µM and the Activity (RAW264.7 [2]) was 82.5%.

For COc1ccccc1C(=O)Nc1ccc(I)cc1F, the viability at 24 h, 10 µM [1] was 95.4%, the CC50 at 24 h [3] was over 40 µM and the Activity (RAW264.7 [2]) was 106.6%.

COc1ccc(C(=O)Nc2ccc(I)cc2F)c(O)c1 gave a viability at 24 h, 10 µM [1] of 94.4%, a CC50 at 24 h [3] of 27.6 µM and an Activity (RAW264.7 [2]) of 39.4%.

O=C(Nc1ccc(Cl)cc1F)c1ccccc1OCc1ccc(F)cc1F gave a viability at 24 h, 10 µM [1] of 107%, a CC50 at 24 h [3] of over 40 µM and an Activity (RAW264.7 [2]) of 74.6%.

For O=C(Nc1ccc(-c2ccc(Cl)cc2Cl)cc1F)c1ccccc1O, the viability at 24 h, 10 µM [1] was 105%, the CC50 at 24 h [3] was 29.8 µM and the Activity (RAW264.7 [2]) was 91.2%.

Work on COc1ccc(C(=O)Nc2ccc(Cl)cc2F)c(OCc2ccc(F)cc2F)c1 yielded a viability at 24 h, 10 µM [1] of 107%, a CC50 at 24 h [3] of over 40 µM and an Activity (RAW264.7 [2]) of 68.7%.

O=C(Nc1ccc(Cl)cc1F)c1ccccc1 gave a viability at 24 h, 10 µM [1] of 105%, a CC50 at 24 h [3] of over 40 µM and an Activity (RAW264.7 [2]) of 77.9%.

Compound COc1ccc(C(=O)Nc2ccc(-c3ccc(Cl)cc3Cl)cc2F)c(O)c1 has a viability at 24 h, 10 µM [1] of 102%, a CC50 at 24 h [3] of over 40 µM and an Activity (RAW264.7 [2]) of 92.5%.

O=C(Nc1ccc(F)cc1F)c1ccccc1OCc1ccc(F)cc1F gave a viability at 24 h, 10 µM [1] of 101%, a CC50 at 24 h [3] of over 40 µM and an Activity (RAW264.7 [2]) of 97.6%.

O=C(Nc1ccc(F)cc1F)c1ccccc1O showed a viability at 24 h, 10 µM [1] of 76.1%, a CC50 at 24 h [3] of 38.4 µM and an Activity (RAW264.7 [2]) of 85.2%.

Compound O=C(Nc1ccc(I)cc1F)c1ccccc1 has a viability at 24 h, 10 µM [1] of 105%, a CC50 at 24 h [3] of over 40 µM and an Activity (RAW264.7 [2]) of 76.8%.

Compound COc1ccc(C(=O)Nc2ccc(F)cc2F)c(OC)c1 has a viability at 24 h, 10 µM [1] of 102%, a CC50 at 24 h [3] of over 40 µM and an Activity (RAW264.7 [2]) of 93%.

In the case of COc1ccc(C(=O)Nc2ccc(F)cc2F)c(O)c1, the viability at 24 h, 10 µM [1] is reported as 89.7%, the CC50 at 24 h [3] is reported as over 40 µM and the Activity (RAW264.7 [2]) is reported as 74.9%.

Compound O=C(Nc1ccc(-c2ccc(Cl)cc2F)cc1F)c1ccccc1O has a viability at 24 h, 10 µM [1] of 90.9%, a CC50 at 24 h [3] of 27.2 µM and an Activity (RAW264.7 [2]) of 84.8%.

For COc1ccc(C(=O)Nc2ccc(Cl)cc2F)c(OC)c1, the viability at 24 h, 10 µM [1] was 52.9%, the CC50 at 24 h [3] was 13.6 µM and the Activity (RAW264.7 [2]) was 60.2%.

For COc1ccccc1C(=O)Nc1ccc(F)cc1F, the viability at 24 h, 10 µM [1] was 108%, the CC50 at 24 h [3] was over 40 µM and the Activity (RAW264.7 [2]) was 89.1%.

In the case of O=C(Nc1ccc(I)cc1F)c1ccccc1OCc1ccc(F)cc1F, the viability at 24 h, 10 µM [1] is reported as 85%, the CC50 at 24 h [3] is reported as 32.6 µM and the Activity (RAW264.7 [2]) is reported as 85.5%.

Compound COc1ccc(C(=O)Nc2ccc(Cl)cc2F)cc1 has a viability at 24 h, 10 µM [1] of 106%, a CC50 at 24 h [3] of over 40 µM and an Activity (RAW264.7 [2]) of 100.4%.

With COc1ccc(C(=O)Nc2ccc(I)cc2F)cc1 the viability at 24 h, 10 µM [1] was 91.4%, the CC50 at 24 h [3] was 32.8 µM and the Activity (RAW264.7 [2]) was 89.3%.

With O=C(Nc1ccc(F)cc1F)c1ccccc1 the viability at 24 h, 10 µM [1] was 105%, the CC50 at 24 h [3] was over 40 µM and the Activity (RAW264.7 [2]) was 75.2%.

COc1ccc(C(=O)Nc2ccc(Cl)cc2F)c(O)c1 showed a viability at 24 h, 10 µM [1] of 103%, a CC50 at 24 h [3] of 32.3 µM and an Activity (RAW264.7 [2]) of 23.8%.

With COc1ccc(C(=O)Nc2ccc(-c3ccc(F)cc3F)cc2F)c(O)c1 the viability at 24 h, 10 µM [1] was 64.5%, the CC50 at 24 h [3] was 26.3 µM and the Activity (RAW264.7 [2]) was 50.1%.

Compound COc1ccccc1C(=O)Nc1ccc(Cl)cc1F has a viability at 24 h, 10 µM [1] of 102%, a CC50 at 24 h [3] of over 40 µM and an Activity (RAW264.7 [2]) of 86%.

For COc1ccc(C(=O)Nc2ccc(F)cc2F)cc1, the viability at 24 h, 10 µM [1] was 102%, the CC50 at 24 h [3] was over 40 µM and the Activity (RAW264.7 [2]) was 73.3%.

In the case of COc1ccc(C(=O)O)c(O)c1 [4-METHOXYSALICYLIC ACID], the viability at 24 h, 10 µM [1] is reported as 99.4%, the CC50 at 24 h [3] is reported as over 40 µM and the Activity (RAW264.7 [2]) is reported as 79.6%.

Work on COc1ccc(C(=O)Nc2ccc(F)cc2F)c(OCc2ccc(F)cc2F)c1 yielded a viability at 24 h, 10 µM [1] of 106%, a CC50 at 24 h [3] of over 40 µM and an Activity (RAW264.7 [2]) of 66.2%.

O=C(Nc1ccc(Cl)cc1F)c1ccccc1O gave a viability at 24 h, 10 µM [1] of 93%, a CC50 at 24 h [3] of 23.2 µM and an Activity (RAW264.7 [2]) of 49.4%. It also gave an IC50 (RAW264.7 [4]) of 10 µM and an IC50 (RAW264.7 [5]) of 12.5 µM.

COc1ccc2c(=O)n(-c3ccc(Cl)cc3F)c(=O)oc2c1 showed a viability at 24 h, 10 µM [1] of 100%, a CC50 at 24 h [3] of over 40 µM and an Activity (RAW264.7 [2]) of 36%.

COc1ccc(C(=O)Nc2ccc(I)cc2F)c(OC)c1 gave a viability at 24 h, 10 µM [1] of 95%, a CC50 at 24 h [3] of over 40 µM and an Activity (RAW264.7 [2]) of 92.4%.
